ChEMBL document CHEMBL4270612, “Discovery of dual GyrB/ParE inhibitors active against Gram-negative bacteria” (Eur J Med Chem, 2018)
Values after ≈ are worked out from the molar mass of the structure shown.

Columns and labels:
Pseudomonas aeruginosa [1] = assay: Antibacterial activity against Pseudomonas aeruginosa ARC4060 after 24 hrs by broth microdilution method; format: functional; details: ARC4060, 24 h
In short: (§1)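 Broth microdilution per CLSI. Bacterial suspension adjusted to 1×10^6 CFU/mL in cation-adjusted Mueller–Hinton broth and mixed 1:1 with 2-fold serial compound dilutions. Final DMSO 2.5% v/v. Plates incubated at 35 °C with shaking at 140 rpm for 24 h.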

Pseudomonas aeruginosa [2] = assay: Antibacterial activity against Pseudomonas aeruginosa ARC4063 after 24 hrs by broth microdilution method; format: functional; details: ARC4063, 24 h
In short: (§2)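 Broth microdilution per CLSI. Bacterial suspension adjusted to 1×10^6 CFU/mL in cation-adjusted Mueller–Hinton broth and mixed 1:1 with 2-fold serial compound dilutions. Plates incubated at 35 °C with shaking at 140 rpm for 24 h.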

Enterobacter cloacae = assay: Antibacterial activity against Enterobacter cloacae ARC3528 after 24 hrs by broth microdilution method; format: functional; details: ARC3528, 24 h; in short: as §1
Acinetobacter baumannii [3] = assay: (§3) Antibacterial activity against Acinetobacter baumannii ARC3495 after 24 hrs by broth microdilution method; format: functional; details: ARC3495, 24 h; in short: as §1
Staphylococcus aureus [4] = assay: Antibacterial activity against methicillin-resistant Staphylococcus aureus USA100 after 24 hrs by broth microdilution method; format: functional; details: USA100, 24 h
In short: (§4)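 Broth microdilution per CLSI. Bacterial suspensions adjusted to 1×10^6 CFU/mL in cation-adjusted Mueller–Hinton broth, mixed 1:1 with 2-fold serial compound dilutions (final DMSO 2.5% v/v). Incubation 35 °C, 140 rpm, 24 h.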

Acinetobacter baumannii [5] = assay: as §3; format: functional; details: ARC3495, 24 h; in short: as §1; remark: listed apart in the source
Enterococcus faecalis = assay: Antibacterial activity against Enterococcus faecalis ATCC 29212 after 24 hrs by broth microdilution method; format: functional; details: ATCC 29212, 24 h; in short: as §1
DNA gyrase subunit B = DNA gyrase subunit B (Escherichia coli, UniProt P0AES6); assay: Inhibition of Escherichia coli GyrB (1 to 220 residues) expressed in Escherichia coli BL21(DE3)
Klebsiella pneumoniae = assay: Antibacterial activity against Klebsiella pneumoniae ARC1865 after 24 hrs by broth microdilution method; format: functional; details: ARC1865, 24 h; in short: as §1
Acinetobacter baumannii [6] = assay: Antibacterial activity against Acinetobacter baumannii ARC3484 after 24 hrs by broth microdilution method; format: functional; details: ARC3484, 24 h; in short: as §2
Pseudomonas aeruginosa [7] = assay: Antibacterial activity against Pseudomonas aeruginosa ARC3729 after 24 hrs by broth microdilution method; format: functional; details: ARC3729, 24 h; in short: as §1
Streptococcus pneumoniae = assay: Antibacterial activity against Streptococcus pneumoniae ATCC 49619 after 24 hrs by broth microdilution method; format: functional; details: ATCC 49619, 24 h; in short: as §1
Pseudomonas aeruginosa [8] = assay: Antibacterial activity against Pseudomonas aeruginosa PAO1 after 24 hrs by broth microdilution method; format: functional; details: PAO1, 24 h; in short: as §1
Pseudomonas aeruginosa [9] = assay: Antibacterial activity against Pseudomonas aeruginosa ARC3506 after 24 hrs by broth microdilution method; format: functional; details: ARC3506, 24 h; in short: as §1
Pseudomonas aeruginosa [10] = assay: Antibacterial activity against Pseudomonas aeruginosa ARC3916 after 24 hrs by broth microdilution method; format: functional; details: ARC3916, 24 h; in short: as §1
Pseudomonas aeruginosa [11] = assay: Antibacterial activity against Pseudomonas aeruginosa ARC3727 after 24 hrs by broth microdilution method; format: functional; details: ARC3727, 24 h; in short: as §2
Pseudomonas aeruginosa [12] = assay: Antibacterial activity against Pseudomonas aeruginosa ARC3756 after 24 hrs by broth microdilution method; format: functional; details: ARC3756, 24 h; in short: as §2
Acinetobacter baumannii [13] = assay: Antibacterial activity against Acinetobacter baumannii ARC2781 after 24 hrs by broth microdilution method; format: functional; details: ARC2781, 24 h; in short: as §2
Acinetobacter baumannii [14] = assay: Antibacterial activity against Acinetobacter baumannii ARC3485 after 24 hrs by broth microdilution method; format: functional; details: ARC3485, 24 h; in short: as §1
Acinetobacter baumannii [15] = assay: Antibacterial activity against Acinetobacter baumannii ARC2779 after 24 hrs by broth microdilution method; format: functional; details: ARC2779, 24 h; in short: as §1
Pseudomonas aeruginosa [16] = assay: Antibacterial activity against Pseudomonas aeruginosa ARC3504 after 24 hrs by broth microdilution method; format: functional; details: ARC3504, 24 h; in short: as §1
Pseudomonas aeruginosa [17] = assay: Antibacterial activity against Pseudomonas aeruginosa ARC3607 after 24 hrs by broth microdilution method; format: functional; details: ARC3607, 24 h; in short: as §1
Acinetobacter baumannii [18] = assay: Antibacterial activity against Acinetobacter baumannii ARC2780 after 24 hrs by broth microdilution method; format: functional; details: ARC2780, 24 h; in short: as §2
Acinetobacter baumannii [19] = assay: Antibacterial activity against Acinetobacter baumannii ARC2675 after 24 hrs by broth microdilution method; format: functional; details: ARC2675, 24 h; in short: as §2
Acinetobacter baumannii [20] = assay: Antibacterial activity against Acinetobacter baumannii ARC3658 after 24 hrs by broth microdilution method; format: functional; details: ARC3658, 24 h; in short: as §1
Acinetobacter baumannii [21] = assay: Antibacterial activity against Acinetobacter baumannii ARC3515 after 24 hrs by broth microdilution method; format: functional; details: ARC3515, 24 h; in short: as §1
Pseudomonas aeruginosa [22] = assay: Antibacterial activity against Pseudomonas aeruginosa ARC3502 after 24 hrs by broth microdilution method; format: functional; details: ARC3502, 24 h; in short: as §2
Candida albicans = assay: Antifungal activity against Candida albicans ATCC 90028 after 24 hrs by broth microdilution method; format: functional; details: ATCC 90028, 24 h
Acinetobacter baumannii [23] = assay: Antibacterial activity against Acinetobacter baumannii ARC2728 after 24 hrs by broth microdilution method; format: functional; details: ARC2728, 24 h; in short: as §1
[24] = Thermodynamic solubility of the compound at pH 7.4; format: physicochemical; details: buffer, read-out: Therm_solubility
Acinetobacter baumannii [25] = assay: Antibacterial activity against Acinetobacter baumannii ARC2674 after 24 hrs by broth microdilution method; format: functional; details: ARC2674, 24 h; in short: as §1
Staphylococcus aureus [26] = assay: Antibacterial activity against Staphylococcus aureus ATCC 29213 after 24 hrs in presence of 2% human albumin by broth microdilution method; format: functional; details: ATCC 29213, 24 h
Acinetobacter baumannii [27] = assay: Antibacterial activity against Acinetobacter baumannii ARC3493 after 24 hrs by broth microdilution method; format: functional; details: ARC3493, 24 h; in short: as §1
Acinetobacter baumannii [28] = assay: Antibacterial activity against Acinetobacter baumannii ARC3882 after 24 hrs by broth microdilution method; format: functional; details: ARC3882, 24 h; in short: as §1
Pseudomonas aeruginosa [29] = assay: Antibacterial activity against Pseudomonas aeruginosa ARC003 after 24 hrs by broth microdilution method; format: functional; details: ARC003, 24 h; in short: as §1
Staphylococcus aureus [30] = assay: Antibacterial activity against methicillin-resistant Staphylococcus aureus FQ-R after 24 hrs by broth microdilution method; format: functional; in short: as §4
Pseudomonas aeruginosa [31] = assay: Antibacterial activity against Pseudomonas aeruginosa ARC3511 after 24 hrs by broth microdilution method; format: functional; details: ARC3511, 24 h; in short: as §2
Acinetobacter baumannii [32] = assay: Antibacterial activity against Acinetobacter baumannii ARC3513 after 24 hrs by broth microdilution method; format: functional; details: ARC3513, 24 h; in short: as §1
Pseudomonas aeruginosa [33] = assay: Antibacterial activity against Pseudomonas aeruginosa ARC3509 after 24 hrs by broth microdilution method; format: functional; details: ARC3509, 24 h; in short: as §1
Staphylococcus aureus [34] = assay: Antibacterial activity against Staphylococcus aureus ATCC 29213 after 24 hrs by broth microdilution method; format: functional; details: ATCC 29213, 24 h; in short: as §1
Streptococcus pyogenes = assay: Antibacterial activity against Streptococcus pyogenes ARC838 after 24 hrs by broth microdilution method; format: functional; details: ARC838, 24 h; in short: as §2
Escherichia coli = assay: Antibacterial activity against tolC deficient Escherichia coli after 24 hrs by broth microdilution method; format: functional
In short: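 Broth microdilution per CLSI guidelines. Inoculum adjusted to 1×10^6 CFU/mL in cation-adjusted Mueller–Hinton broth, added 1:1 to 2-fold serial compound dilutions; final DMSO 2.5% v/v. Plates incubated 35 °C, 140 rpm, 24 h.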

Pseudomonas aeruginosa [35] = assay: Antibacterial activity against Pseudomonas aeruginosa ARC4068 after 24 hrs by broth microdilution method; format: functional; details: ARC4068, 24 h; in short: as §2

**Q.** Which results are given for `CCNC(=O)Nc1cc(-c2nc(C3CC3)cs2)c(-c2cc(-c3n[nH]c(=O)o3)cnc2N2C3CCC2CN(C)C3)cn1`?
**A.** MIC (Pseudomonas aeruginosa [1]): 4 µg/mL (≈ 6.97 µM); MIC (Pseudomonas aeruginosa [2]): 4 µg/mL (≈ 6.97 µM); MIC (Enterobacter cloacae): 16 µg/mL (≈ 27.9 µM); MIC (Acinetobacter baumannii [3]): 0.5 µg/mL (≈ 0.872 µM); MIC (Staphylococcus aureus [4]): < 0.06 µg/mL; MIC (Acinetobacter baumannii [5]): 0.5 µg/mL (≈ 0.872 µM); MIC (Enterococcus faecalis): < 0.06 µg/mL; IC50 (DNA gyrase subunit B): 2 nM; MIC (Klebsiella pneumoniae): 16 µg/mL (≈ 27.9 µM); MIC (Acinetobacter baumannii [6]): 2 µg/mL (≈ 3.49 µM); MIC (Pseudomonas aeruginosa [7]): 4 µg/mL (≈ 6.97 µM); MIC (Streptococcus pneumoniae): < 0.06 µg/mL; MIC (Pseudomonas aeruginosa [8]): 1.14 µg/mL (≈ 1.99 µM); MIC (Pseudomonas aeruginosa [9]): 2 µg/mL (≈ 3.49 µM); MIC (Pseudomonas aeruginosa [10]): 2 µg/mL (≈ 3.49 µM); MIC (Pseudomonas aeruginosa [11]): 4 µg/mL (≈ 6.97 µM); MIC (Pseudomonas aeruginosa [12]): 4 µg/mL (≈ 6.97 µM); MIC (Acinetobacter baumannii [13]): 0.25 µg/mL (≈ 0.436 µM); MIC (Acinetobacter baumannii [14]): 2 µg/mL (≈ 3.49 µM); MIC (Acinetobacter baumannii [15]): 1 µg/mL (≈ 1.74 µM); MIC (Pseudomonas aeruginosa [16]): 4 µg/mL (≈ 6.97 µM); MIC (Pseudomonas aeruginosa [17]): 4 µg/mL (≈ 6.97 µM); MIC (Acinetobacter baumannii [18]): 0.5 µg/mL (≈ 0.872 µM); MIC (Acinetobacter baumannii [19]): 2 µg/mL (≈ 3.49 µM); MIC (Acinetobacter baumannii [20]): 1 µg/mL (≈ 1.74 µM); MIC (Acinetobacter baumannii [21]): 2 µg/mL (≈ 3.49 µM); MIC (Pseudomonas aeruginosa [22]): 4 µg/mL (≈ 6.97 µM); MIC (Candida albicans): > 64 µg/mL; MIC (Acinetobacter baumannii [23]): 1 µg/mL (≈ 1.74 µM); solubility thermodynamic [24]: 65.8 µM (≈ 37.7 µg/mL); MIC (Acinetobacter baumannii [25]): 4 µg/mL (≈ 6.97 µM); MIC (Staphylococcus aureus [26]): < 0.06 µg/mL; MIC (Acinetobacter baumannii [27]): 1 µg/mL (≈ 1.74 µM); MIC (Acinetobacter baumannii [28]): 1 µg/mL (≈ 1.74 µM); MIC (Pseudomonas aeruginosa [29]): 1 µg/mL (≈ 1.74 µM); MIC (Staphylococcus aureus [30]): < 0.06 µg/mL; MIC (Pseudomonas aeruginosa [31]): 1 µg/mL (≈ 1.74 µM); MIC (Acinetobacter baumannii [32]): 4 µg/mL (≈ 6.97 µM); MIC (Pseudomonas aeruginosa [33]): 4 µg/mL (≈ 6.97 µM); MIC (Staphylococcus aureus [34]): < 0.06 µg/mL; MIC (Streptococcus pyogenes): < 0.06 µg/mL; MIC (Escherichia coli): 0.11 µg/mL (≈ 0.192 µM); MIC (Pseudomonas aeruginosa [35]): 4 µg/mL (≈ 6.97 µM)
